# Reference: publication PMC3242808 (The Journal of neuroscience : the official journal of the …, 2011)
# Where “and” joins values, the source holds several entries; their conditions need not be identical. Equal entries are not always repeated.
# How the values were obtained:
# [1] = molecular target: TRPA1 (Mus musculus, UniProt Q8BLA8); assay: Whole-cell patch clamp of AITC-induced TRPA1 currents in dissociated DRG neurons; type: cell-based; details: for Effect on TRPA1 currents: AITC (300 μM)-induced current; for IC50: read-out: TRPA1 IC50, TRPA1 current induced by AITC (300 μM), DRG neurons
# Chain of TRPA1 (Mus musculus, UniProt Q8BLA8) (Q8BLA8 whole entry): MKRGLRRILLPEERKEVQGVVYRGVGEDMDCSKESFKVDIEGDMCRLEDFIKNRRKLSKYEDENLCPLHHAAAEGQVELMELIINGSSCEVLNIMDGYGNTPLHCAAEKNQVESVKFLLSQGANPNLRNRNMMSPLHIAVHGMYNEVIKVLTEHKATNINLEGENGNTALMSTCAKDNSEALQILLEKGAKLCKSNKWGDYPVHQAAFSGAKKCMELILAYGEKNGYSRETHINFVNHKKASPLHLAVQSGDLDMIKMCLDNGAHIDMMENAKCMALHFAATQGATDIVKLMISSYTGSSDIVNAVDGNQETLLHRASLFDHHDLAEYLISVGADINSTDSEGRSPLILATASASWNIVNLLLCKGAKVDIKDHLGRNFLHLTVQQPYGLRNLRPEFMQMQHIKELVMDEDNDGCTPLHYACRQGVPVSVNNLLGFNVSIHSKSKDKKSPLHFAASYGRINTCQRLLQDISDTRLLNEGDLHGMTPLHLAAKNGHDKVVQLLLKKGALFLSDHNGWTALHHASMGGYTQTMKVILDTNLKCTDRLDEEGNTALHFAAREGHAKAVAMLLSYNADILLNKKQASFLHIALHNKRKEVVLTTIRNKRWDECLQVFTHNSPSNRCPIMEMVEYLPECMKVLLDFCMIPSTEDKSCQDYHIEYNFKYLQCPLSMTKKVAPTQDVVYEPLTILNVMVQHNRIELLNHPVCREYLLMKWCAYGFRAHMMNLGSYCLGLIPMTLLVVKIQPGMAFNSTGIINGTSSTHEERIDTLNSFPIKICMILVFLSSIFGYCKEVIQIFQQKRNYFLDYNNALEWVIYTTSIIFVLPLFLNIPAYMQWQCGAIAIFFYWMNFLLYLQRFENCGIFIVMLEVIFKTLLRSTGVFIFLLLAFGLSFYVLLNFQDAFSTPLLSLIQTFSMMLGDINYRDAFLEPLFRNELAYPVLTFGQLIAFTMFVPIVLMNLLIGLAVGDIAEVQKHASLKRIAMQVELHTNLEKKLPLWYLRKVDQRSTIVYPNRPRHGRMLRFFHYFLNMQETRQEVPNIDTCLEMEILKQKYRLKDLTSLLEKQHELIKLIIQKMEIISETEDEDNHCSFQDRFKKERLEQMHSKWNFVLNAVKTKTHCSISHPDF
# [2] = tested on: CD1 mice; assay: AITC-induced spontaneous pain; type: in vivo, mouse; details: AITC 1 μg; for AITC-induced pain: 10 μg intraplantar; for AITC-induced nocifensive behaviors: 10 ng intraplantar
# [3] = tested on: CD1 mice; assay: Capsaicin-induced spontaneous pain; type: in vivo, mouse; details: capsaicin 1 μg; for Capsaicin-induced pain: 10 μg intraplantar; for Capsaicin-induced nocifensive behaviors: 10 ng intraplantar
# [4] = tested on: TRPV1; type: cell-based, mouse; details: capsaicin 1 μM
# [5] = tested on: CD1 mice; assay: Formalin test; type: in vivo, mouse; details: 0.01 ng intrathecal
# [6] = molecular target: TRPV1 (Mus musculus, UniProt Q704Y3); type: cell-based; details: for IC50: read-out: TRPV1 IC50
# Chain of TRPV1 (Mus musculus, UniProt Q704Y3) (Q704Y3 whole entry): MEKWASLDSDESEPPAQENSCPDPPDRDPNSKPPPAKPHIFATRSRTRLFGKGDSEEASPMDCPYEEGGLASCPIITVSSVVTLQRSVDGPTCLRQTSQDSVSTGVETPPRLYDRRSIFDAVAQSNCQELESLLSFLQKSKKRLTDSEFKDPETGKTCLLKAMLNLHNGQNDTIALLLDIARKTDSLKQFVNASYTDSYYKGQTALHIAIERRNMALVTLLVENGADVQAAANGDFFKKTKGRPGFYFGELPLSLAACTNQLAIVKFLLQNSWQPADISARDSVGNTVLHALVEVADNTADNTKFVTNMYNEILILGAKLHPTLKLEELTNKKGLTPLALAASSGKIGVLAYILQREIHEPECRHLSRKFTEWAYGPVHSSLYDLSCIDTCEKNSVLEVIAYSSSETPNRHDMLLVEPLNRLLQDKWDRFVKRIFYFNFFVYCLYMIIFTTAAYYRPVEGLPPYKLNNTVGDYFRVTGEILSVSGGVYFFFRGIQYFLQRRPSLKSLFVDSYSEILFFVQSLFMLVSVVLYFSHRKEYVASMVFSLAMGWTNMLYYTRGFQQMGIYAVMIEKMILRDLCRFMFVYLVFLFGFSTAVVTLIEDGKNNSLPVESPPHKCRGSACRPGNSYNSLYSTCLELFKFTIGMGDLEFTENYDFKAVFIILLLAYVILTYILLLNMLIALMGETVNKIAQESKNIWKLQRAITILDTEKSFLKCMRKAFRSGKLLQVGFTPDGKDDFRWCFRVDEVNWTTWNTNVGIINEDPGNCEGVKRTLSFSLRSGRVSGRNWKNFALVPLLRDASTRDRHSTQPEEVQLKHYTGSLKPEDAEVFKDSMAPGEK
# [7] = tested on: TRPA1; assay: AITC-induced sEPSC frequency increase in lamina II neurons of spinal cord slices; type: cell-based, mouse; details: AITC 300 μM
# Procedure, shortened: (§1)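 Transverse L4–L5 spinal cord slices (400–600 μm) from CD1 mice aged 4–6 weeks, perfused with Krebs solution gassed with 95% O2/5% CO2 at 37°C. Whole-cell sEPSCs recorded from lamina IIo neurons held at −70 mV with K-gluconate internal solution at pH 7.4. Signals filtered at 2 kHz and digitized at 5 kHz. Frequency ratio taken against pretreatment baseline, with AITC at […]; n = 5–9 neurons.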
# [8] = tested on: C-fiber-evoked field potentials in the dorsal horn; assay: Spinal cord LTP of C-fiber-evoked field potentials in anesthetized mice; type: in vivo, mouse; details: 10 ng intrathecal, 2 h after LTP induction
# Procedure, shortened: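 Mice under urethane (1.5 g/kg i.p.), laminectomy at T13–L1. Bipolar sciatic nerve stimulation; C-fiber field potentials recorded in ipsilateral L4–L5 dorsal horn at 100–300 μm depth. Test pulses (2× threshold, 0.5 ms) every 5 min for >40 min, then tetanus (5× threshold, 100 Hz, 1 s, four trains, 10 s apart). Test compound 10 ng i.t. via PE5 catheter 2 h post-induction; n = 5; two-way ANOVA.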
# [9] = tested on: CD1 mice; assay: Carrageenan-induced inflammatory pain; type: in vivo, mouse; details: 10 ng intraplantar
# [10] = tested on: lamina II neurons of spinal cord slices; assay: Patch clamp of basal sEPSCs in lamina II neurons of spinal cord slices; type: cell-based, mouse; details: RvD2 alone, 1 ng/ml
# Procedure, shortened: as §1
# [11] = tested on: CD1 mice; assay: Rota-Rod test of motor function; type: in vivo, mouse; details: 10 ng i.t., naive animals
# [12] = tested on: CD1 mice; assay: CFA-induced persistent inflammatory pain; type: in vivo, mouse; details: 10 ng intrathecal, 3 days after CFA
# [13] = tested on: lamina II neurons of spinal cord slices; assay: sEPSCs in spinal cord slices from CFA-inflamed mice; type: cell-based, mouse; details: 1 ng/ml; slices from CFA-inflamed mice (one day)
# Procedure, shortened: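 CD1 mice received CFA intraplantar (20 μl, 1 mg/ml) and were sliced 1 d later. Slices were compared with ones from noninflamed mice. L4–L5 transverse slices (400–600 μm) were perfused with Krebs solution at 37°C. Whole-cell recording from lamina IIo neurons held at −70 mV. sEPSC frequency and amplitude measured with test compound at 1 ng/ml; n = 5 neurons.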
# [14] = GDPβS 2.5 mM, 8 min, RvD2 1 ng/ml
# [15] = PTX 0.5 μg/ml, 18 h, RvD2 1 ng/ml
# [16] = TRPV1 current induced by capsaicin (100 nM), DRG neurons
structure (smiles),measurement,setting,value
"CC/C=C\C/C=C\C/C=C\C/C=C\C/C=C\CCCC(=O)O [EPA, eicosapentaenoic acid, reference compound]",Effect on TRPA1 currents,[1],without affecting
same,AITC-induced pain,[2],but not AITC-induced pain
same,Capsaicin-induced pain,[3],inhibited
"CC/C=C\C/C=C\C/C=C\C/C=C\C/C=C\C/C=C\CCC(=O)O [DHA, docosahexaenoic acid, reference compound]",Effect on TRPA1 currents,[1],without affecting
same,AITC-induced pain,[2],but not AITC-induced pain
same,Capsaicin-induced pain,[3],inhibited
"CC[C@@H](O)/C=C/C=C\C[C@@H](O)/C=C/C=C/C=C\[C@@H](O)CCCC(=O)O [RvE1, Resolvin E1]",Capsaicin-induced sEPSC frequency increase,[4]; 1 ng/ml,selectively inhibited
same,Effect on TRPA1 currents,[1],did not inhibit
same,Capsaicin-induced nocifensive behaviors,[3],selectively inhibited
"CC/C=C\C[C@H](O)[C@H](O)/C=C/C=C/C=C\C=C\[C@@H](O)C/C=C\CCC(=O)O [RvD2, Resolvin D2]",Capsaicin-induced increase in sEPSC frequency,[4]; 0.1 and 1 ng/ml,does-dependently blocked
same,Antinociceptive action in formalin test,[5],significant antinociceptive action
same,Inhibition of TRPV1 current under intracellular GDPβS,[6]; [14],completely blocked
same,Effect on TRPV1 current after pertussis toxin pretreatment,[6]; [15],could not alter
same,TRPV1 IC50 expressed,[6]; [16],0.04 ng/mL
same,IC50,[6]; [16],0.1 ± 0.01 nM
same,AITC-induced increase in sEPSC frequency,[7]; 0.1 and 1 ng/ml,does-dependently blocked
same,LTP of C-fiber-evoked field potentials,[8],completely reversed
same,CRG-induced heat hyperalgesia,[9],largely prevented
same,CRG-induced mechanical allodynia,[9],largely prevented
same,CRG-induced paw edema,[9]; data not shown,reduced
same,Basal sEPSC amplitude,[10],altered neither
same,Basal sEPSC frequency,[10],altered neither
same,Inhibition of TRPA1 current under intracellular GDPβS,[1]; [14],completely blocked
same,Effect on TRPA1 current after pertussis toxin pretreatment,[1]; [15],could not alter
same,IC50,[1],2 nM and 2.1 nM
same,AITC-induced nocifensive behaviors,[2],significantly reduced
same,Motor function in the Rota-rod test,[11],Neither did this treatment affect
same,CFA-induced heat hyperalgesia,[12],effectively reduced
same,Duration of reduction of CFA-induced heat hyperalgesia and mechanical allodynia,[12],> 3 h
same,CFA-induced mechanical allodynia,[12]; data not shown,effectively reduced
same,CFA-induced increase in sEPSC amplitude,[13],abolished
same,CFA-induced increase in sEPSC frequency,[13],abolished
same,Capsaicin-induced nocifensive behaviors,[3],significantly reduced
"CC/C=C\C[C@H](O)/C=C/C=C\C=C\C=C\[C@@H](O)[C@@H](O)C/C=C\CCC(=O)O [RvD1, Resolvin D1]",Effect on TRPV1 currents,[6]; even at high concentrations,no effect
same,IC50,[6]; [16],> 26.6 nM
same,AITC-induced sEPSC frequency increase,[7]; 10 ng/ml,selectively inhibited
same,IC50,[1],9 nM and 8.5 nM
same,AITC-induced nocifensive behaviors,[2],selectively inhibited
